Results taken from ChEMBL document CHEMBL1125845, “Indazolinones, a new series of redox-active 5-lipoxygenase inhibitors with built-in selectivity and oral activity” (J Med Chem, 1991).

Assays:
Cyclooxygenase [1] = target: T1, Cyclooxygenase (Rattus norvegicus, UniProt P35355+Q63921); assay: In vitro inhibition of PGE-2 production was measured in rat blood; format: functional
T1 sequence (P35355 whole entry): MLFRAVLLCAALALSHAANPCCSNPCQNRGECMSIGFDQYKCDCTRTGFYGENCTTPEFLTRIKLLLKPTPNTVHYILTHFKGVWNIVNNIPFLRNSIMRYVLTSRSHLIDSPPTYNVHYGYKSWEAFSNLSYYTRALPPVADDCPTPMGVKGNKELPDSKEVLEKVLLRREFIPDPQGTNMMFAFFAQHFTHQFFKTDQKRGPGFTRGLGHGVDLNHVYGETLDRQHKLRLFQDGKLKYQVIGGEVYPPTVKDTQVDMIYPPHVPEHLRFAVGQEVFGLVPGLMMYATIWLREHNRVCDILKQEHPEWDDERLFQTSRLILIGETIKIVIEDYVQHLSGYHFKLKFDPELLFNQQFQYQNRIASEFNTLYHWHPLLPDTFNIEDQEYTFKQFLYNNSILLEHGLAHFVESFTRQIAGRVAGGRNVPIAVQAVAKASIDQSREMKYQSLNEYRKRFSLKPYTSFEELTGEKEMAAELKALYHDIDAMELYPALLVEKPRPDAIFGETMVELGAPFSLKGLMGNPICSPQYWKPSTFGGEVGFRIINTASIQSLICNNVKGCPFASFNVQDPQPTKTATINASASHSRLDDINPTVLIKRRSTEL
T1 sequence (Q63921 whole entry): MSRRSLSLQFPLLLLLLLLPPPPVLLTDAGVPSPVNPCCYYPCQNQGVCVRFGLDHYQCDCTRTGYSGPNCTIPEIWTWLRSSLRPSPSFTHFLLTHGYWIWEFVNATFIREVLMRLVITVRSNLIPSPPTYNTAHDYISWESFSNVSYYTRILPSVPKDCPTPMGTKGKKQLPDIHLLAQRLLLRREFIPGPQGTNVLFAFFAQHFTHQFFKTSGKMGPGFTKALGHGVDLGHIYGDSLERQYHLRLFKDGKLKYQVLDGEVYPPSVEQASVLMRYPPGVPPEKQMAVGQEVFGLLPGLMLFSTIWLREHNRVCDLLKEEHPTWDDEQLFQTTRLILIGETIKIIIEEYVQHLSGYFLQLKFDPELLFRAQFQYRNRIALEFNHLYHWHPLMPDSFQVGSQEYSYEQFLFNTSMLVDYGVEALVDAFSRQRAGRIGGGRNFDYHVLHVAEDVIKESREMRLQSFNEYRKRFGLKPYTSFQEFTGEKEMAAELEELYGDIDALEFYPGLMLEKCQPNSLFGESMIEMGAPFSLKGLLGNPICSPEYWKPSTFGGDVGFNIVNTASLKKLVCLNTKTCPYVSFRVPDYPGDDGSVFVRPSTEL

[2] = target: T2, Polyunsaturated fatty acid 5-lipoxygenase (Rattus norvegicus, UniProt P12527); assay: In vitro inhibition of LTB4 production was measured in rat blood; format: functional
T2 sequence (P12527 whole entry): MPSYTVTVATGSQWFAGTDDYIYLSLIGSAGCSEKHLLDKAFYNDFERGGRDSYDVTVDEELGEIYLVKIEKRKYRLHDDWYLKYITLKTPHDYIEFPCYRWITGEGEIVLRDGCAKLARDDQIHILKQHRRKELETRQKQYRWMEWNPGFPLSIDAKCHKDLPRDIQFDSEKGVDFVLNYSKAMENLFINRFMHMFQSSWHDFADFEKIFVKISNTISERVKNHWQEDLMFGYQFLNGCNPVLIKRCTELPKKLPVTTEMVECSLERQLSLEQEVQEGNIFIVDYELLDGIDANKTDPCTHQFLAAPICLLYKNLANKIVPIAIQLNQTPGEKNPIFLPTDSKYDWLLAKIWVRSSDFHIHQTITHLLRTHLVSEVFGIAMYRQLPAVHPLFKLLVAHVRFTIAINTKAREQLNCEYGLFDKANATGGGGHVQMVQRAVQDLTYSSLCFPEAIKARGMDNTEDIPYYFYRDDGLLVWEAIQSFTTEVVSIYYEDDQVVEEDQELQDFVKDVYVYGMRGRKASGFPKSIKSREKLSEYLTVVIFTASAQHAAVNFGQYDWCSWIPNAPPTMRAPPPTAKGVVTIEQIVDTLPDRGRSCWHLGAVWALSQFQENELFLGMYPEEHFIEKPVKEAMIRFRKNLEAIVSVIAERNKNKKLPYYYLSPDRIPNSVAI
In short: (§1)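 Pooled heparinized blood from male Alderley Park Wistar rats (vena cava) held on ice; preincubated with compound in DMSO (1% final) 15 min at 37 °C, then A23187 (20 µg/mL) added for a further 15 min; stopped with cocktail of indomethacin, EGTA and azide; plasma LTB4 and PGE2 by radioimmunoassay. IC50 by nonlinear regression from two experiments.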

[3] = target: Polyunsaturated fatty acid 5-lipoxygenase (Canis lupus familiaris); assay: Ex vivo inhibition of LTB4 production was measured in dog blood
Cyclooxygenase [4] = target: T1, Cyclooxygenase; assay: In vitro inhibition of PGE-2 (PG) production in rat blood; 3-30; format: functional; in short: as §1
Canis familiaris = species on record: Canis familiaris; assay: In vitro test for the induction of the production of methemoglobin (MHb) in dog blood; format: functional, Canis lupus familiaris
In short: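 Pooled heparinized dog blood (leg vein) incubated with compound for 2 h at 37 °C; methemoglobin quantified by cooximeter.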

O=c1c2ccccc2[nH]n1Cc1cccs1
IC50 (Cyclooxygenase [1]): 26 µM

Cc1ccc(Cn2[nH]c3ccccc3c2=O)cn1
IC50 [2]: 2.5 µM
IC50 (Cyclooxygenase [1]): 21 µM
ED50 [3]: 10 mg/kg

O=c1c2ccccc2[nH]n1Cc1cncc(Br)c1
IC50 [2]: 1 µM
IC50 (Cyclooxygenase [1]): 39 µM
ED50 [3]: 10 mg/kg

O=c1[nH]n(Cc2ccccc2)c2ccccc12
IC50 [2]: 3.4 µM
IC50 (Cyclooxygenase [1]): 31 µM

O=c1c(O)c(-c2ccc(O)c(O)c2)oc2cc(O)cc(O)c12 [QUERCETIN]
IC50 (Cyclooxygenase [1]): 50 µM

O=c1c2ccccc2[nH]n1Cc1c[nH]c2ccccc12
IC50 (Cyclooxygenase [1]): 94 µM

c1ccc(COc2[nH]nc3ccccc23)cc1
IC50 [2]: > 30 µM

CC(Cc1ccc(O)c(O)c1)C(C)Cc1ccc(O)c(O)c1 (stereo unspecified) [NORDIHYDROGUAIARETIC ACID]
IC50 (Cyclooxygenase [1]): 30 µM

O=c1c2ccccc2[nH]n1-c1ccccc1
IC50 (Cyclooxygenase [1]): 2.7 µM

O=c1c2ccccc2[nH]n1Cc1cccnc1Cl
IC50 [2]: 1.4 µM
IC50 (Cyclooxygenase [1]): 12 µM
ED50 [3]: 5 mg/kg

COc1nn(Cc2ccccc2)c2ccccc12
IC50 [2]: > 30 µM

Cc1ncccc1Cn1[nH]c2ccccc2c1=O
IC50 [2]: 2.6 µM
IC50 (Cyclooxygenase [1]): 58 µM
ED50 [3]: 10 mg/kg

Cc1cncc(Cn2[nH]c3ccccc3c2=O)c1
IC50 [2]: 1.8 µM
IC50 (Cyclooxygenase [1]): 81 µM
ED50 [3]: 15 mg/kg

O=C1CCN(c2ccccc2)N1 [PHENIDONE]
IC50 (Cyclooxygenase [1]): 3 µM

O=c1c2ccccc2[nH]n1Cc1ccc(Cl)nc1
IC50 [2]: < 1 µM
ED50 [3]: 15 mg/kg
IC50 (Cyclooxygenase [4]): 3 µM

CCCCCNC(=O)c1cccc2n[nH]c(O)c12
ED25 (Canis familiaris): >250 µM

O=c1c2ccccc2[nH]n1CCc1ccccc1
IC50 (Cyclooxygenase [1]): 15 µM

Cn1[nH]c2ccccc2c1=O
IC50 (Cyclooxygenase [1]): 17 µM
ED25 (Canis familiaris): 10 µM

CCCCCNC(=O)c1cccc2[nH]n(C)c(=O)c12
ED25 (Canis familiaris): >250 µM

Cc1ccncc1Cn1[nH]c2ccccc2c1=O
IC50 [2]: 3 µM
IC50 (Cyclooxygenase [1]): > 30 µM
ED50 [3]: 5 mg/kg

O=c1c2ccccc2[nH]n1CCCc1ccccc1
IC50 [2]: 0.54 µM
IC50 (Cyclooxygenase [1]): 3.8 µM
ED50 [3]: > 100 mg/kg

CCCCCNC(=O)c1cccc2[nH]n(Cc3cccnc3)c(=O)c12
ED25 (Canis familiaris): >250 µM

C[C@@H](c1cccc2ccccc12)n1[nH]c2ccccc2c1=O
IC50 [2]: 11 µM
IC50 (Cyclooxygenase [1]): 48 µM

Oc1n[nH]c2ccccc12
IC50 (Cyclooxygenase [1]): 30 µM
ED25 (Canis familiaris): 40 µM

O=c1c2ccccc2[nH]n1Cc1ccccc1
IC50 (Cyclooxygenase [1]): 18 µM

C[C@H](c1cccc2ccccc12)n1[nH]c2ccccc2c1=O
IC50 [2]: 1.4 µM
IC50 (Cyclooxygenase [1]): 400 µM
ED50 [3]: > 100 mg/kg

O=c1[nH]n(-c2ccccc2)c2ccccc12
IC50 [2]: 30 µM

O=c1c2ccccc2[nH]n1Cc1cncs1
IC50 (Cyclooxygenase [1]): > 100 µM

O=c1c2ccccc2[nH]n1Cc1ccco1
IC50 (Cyclooxygenase [1]): 13 µM

O=c1c2ccccc2[nH]n1Cc1cccc2ccccc12
IC50 [2]: 0.61 µM
IC50 (Cyclooxygenase [1]): 100 µM
ED50 [3]: > 100 mg/kg

COc1ccc(Cn2[nH]c3ccccc3c2=O)cn1
IC50 (Cyclooxygenase [4]): 3 µM

Cn1c2ccccc2c(=O)n1Cc1ccccc1
IC50 [2]: > 30 µM
ED50 [3]: > 100 mg/kg

NC1=NN(c2cccc(C(F)(F)F)c2)CC1 [BW-755C]
IC50 (Cyclooxygenase [1]): 5 µM

Cn1c(=O)c2ccccc2n1Cc1ccccc1
IC50 [2]: > 30 µM

O=c1cc(-c2ccccc2)oc2cc(O)c(O)c(O)c12 [BAICALEIN]
IC50 (Cyclooxygenase [1]): 50 µM

O=c1c2ccccc2[nH]n1Cc1ccccn1
IC50 (Cyclooxygenase [1]): 67 µM

O=c1c2ccccc2[nH]n1Cc1cccnc1
IC50 (Cyclooxygenase [1]): > 300 µM
ED25 (Canis familiaris): 7.5 µM

Cn1[nH]c(=O)c2ccccc21
IC50 [2]: 3 µM
IC50 (Cyclooxygenase [1]): 20 µM
ED50 [3]: > 100 mg/kg

O=c1c2ccccc2[nH]n1Cc1ccc2ccccc2c1
IC50 (Cyclooxygenase [1]): 18 µM

O=c1c2ccccc2[nH]n1Cc1ccncc1
IC50 (Cyclooxygenase [1]): 280 µM

O=c1c2ccccc2[nH]n1CCCCc1ccccc1
IC50 [2]: 0.78 µM
IC50 (Cyclooxygenase [1]): 26 µM
ED50 [3]: > 100 mg/kg
